Source: ChEMBL document CHEMBL1146124, “Kinesin spindle protein (KSP) inhibitors. Part 3: synthesis and evaluation of phenolic 2,4-diaryl-2,5-dihydropyrroles with reduced hERG binding and employment of a phosphate prodrug strategy for aqueous solubility” (Bioorg Med Chem Lett, 2006)

Columns and labels:
Canis familiaris = experiment: Ratio of AUC's for parent compound after prodrug dosing and parent compound dosing in dog at 0.4 mg/kg, iv; assay type: ADME, organism-based, Canis lupus familiaris; design: dose 0.4 mg/kg, route intravenous; conditions: in vivo
Summary of the method: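 Prodrug and parent were each given intravenously in DMSO to dogs at 0.4 mpk. The value is the AUC of parent after prodrug dosing divided by the AUC after direct parent dosing, expressed as a percentage.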

[1] = Plasma clearance in dog at 0.4 mg/kg, iv; assay type: ADME, organism-based, Canis lupus familiaris; design: dose 0.4 mg/kg, route intravenous
Summary of the method: (§1)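 Given intravenously to dogs at 0.4 mpk, with DMSO as the vehicle.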

[2] = Half life in dog at 0.4 mg/kg, iv; assay type: ADME, organism-based, Canis lupus familiaris; design: dose 0.4 mg/kg, route intravenous; conditions: in vivo; summary of the method: as §1
[3] = Plasma clearance in rat at 1 mg/kg, iv; assay type: ADME, organism-based; design: dose 1 mg/kg, route intravenous
Summary of the method: (§2)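 Given intravenously to rats at 1 mpk, with DMSO as the vehicle.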

[4] = Half life in rat at 1 mg/kg, iv; assay type: ADME, organism-based; design: dose 1 mg/kg, route intravenous; conditions: in vivo; summary of the method: as §2
Rattus norvegicus = experiment: Ratio of AUC's for parent compound after prodrug dosing and parent compound dosing in rat at 1 mg/kg, iv; assay type: ADME, organism-based; design: dose 1 mg/kg, route intravenous; conditions: in vivo
Summary of the method: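 Prodrug and parent were each given intravenously in DMSO to rats at 1 mpk. The value is the AUC of parent after prodrug dosing divided by the AUC after direct parent dosing, expressed as a percentage.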

A2780 = experiment: Mitotic arrest in A2780 cells; assay type: functional, cell-based; conditions: Homo sapiens
Summary of the method: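 M-phase arrest read out by antibody-based detection of phosphonucleolin. Values are the average of at least two determinations, with standard deviations of 25–50%.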

[5] = target: T1, Kinesin-like protein KIF11 (Homo sapiens, UniProt P52732); experiment: Inhibition of KSP by ATPase assay
T1 sequence (P52732 whole entry): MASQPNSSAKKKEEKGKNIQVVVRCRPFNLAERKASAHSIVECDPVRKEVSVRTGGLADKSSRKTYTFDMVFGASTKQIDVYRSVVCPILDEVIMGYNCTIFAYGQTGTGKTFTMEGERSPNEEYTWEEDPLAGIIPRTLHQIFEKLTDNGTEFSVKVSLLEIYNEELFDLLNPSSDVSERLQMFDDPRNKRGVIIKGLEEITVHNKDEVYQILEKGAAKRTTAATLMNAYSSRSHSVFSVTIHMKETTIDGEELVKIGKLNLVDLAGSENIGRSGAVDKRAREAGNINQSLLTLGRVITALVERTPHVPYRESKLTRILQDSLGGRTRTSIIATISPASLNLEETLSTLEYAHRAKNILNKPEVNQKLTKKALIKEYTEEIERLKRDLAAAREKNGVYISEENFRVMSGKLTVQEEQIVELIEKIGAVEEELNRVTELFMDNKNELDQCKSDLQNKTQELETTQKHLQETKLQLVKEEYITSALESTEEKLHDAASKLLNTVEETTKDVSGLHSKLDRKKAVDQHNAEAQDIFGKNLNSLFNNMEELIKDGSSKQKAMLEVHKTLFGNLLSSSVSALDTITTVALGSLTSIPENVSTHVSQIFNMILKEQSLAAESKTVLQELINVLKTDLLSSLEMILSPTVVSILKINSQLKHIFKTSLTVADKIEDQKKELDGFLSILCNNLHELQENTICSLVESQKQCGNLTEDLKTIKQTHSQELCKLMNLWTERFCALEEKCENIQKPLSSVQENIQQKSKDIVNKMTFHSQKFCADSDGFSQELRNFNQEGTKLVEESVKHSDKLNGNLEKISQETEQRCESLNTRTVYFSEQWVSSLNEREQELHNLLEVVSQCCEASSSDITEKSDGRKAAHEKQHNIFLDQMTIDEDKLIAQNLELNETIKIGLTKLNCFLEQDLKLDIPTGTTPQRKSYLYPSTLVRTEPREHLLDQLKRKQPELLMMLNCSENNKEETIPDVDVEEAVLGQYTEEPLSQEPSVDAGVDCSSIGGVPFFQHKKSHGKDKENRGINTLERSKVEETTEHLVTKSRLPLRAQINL

[6] = target: Voltage-gated inwardly rectifying potassium channel KCNH2 (Homo sapiens, UniProt Q12809); experiment: Inhibitory activity against human hERG receptor expressed in HEK cells
Sequence of Voltage-gated inwardly rectifying potassium channel KCNH2 (Q12809 whole entry): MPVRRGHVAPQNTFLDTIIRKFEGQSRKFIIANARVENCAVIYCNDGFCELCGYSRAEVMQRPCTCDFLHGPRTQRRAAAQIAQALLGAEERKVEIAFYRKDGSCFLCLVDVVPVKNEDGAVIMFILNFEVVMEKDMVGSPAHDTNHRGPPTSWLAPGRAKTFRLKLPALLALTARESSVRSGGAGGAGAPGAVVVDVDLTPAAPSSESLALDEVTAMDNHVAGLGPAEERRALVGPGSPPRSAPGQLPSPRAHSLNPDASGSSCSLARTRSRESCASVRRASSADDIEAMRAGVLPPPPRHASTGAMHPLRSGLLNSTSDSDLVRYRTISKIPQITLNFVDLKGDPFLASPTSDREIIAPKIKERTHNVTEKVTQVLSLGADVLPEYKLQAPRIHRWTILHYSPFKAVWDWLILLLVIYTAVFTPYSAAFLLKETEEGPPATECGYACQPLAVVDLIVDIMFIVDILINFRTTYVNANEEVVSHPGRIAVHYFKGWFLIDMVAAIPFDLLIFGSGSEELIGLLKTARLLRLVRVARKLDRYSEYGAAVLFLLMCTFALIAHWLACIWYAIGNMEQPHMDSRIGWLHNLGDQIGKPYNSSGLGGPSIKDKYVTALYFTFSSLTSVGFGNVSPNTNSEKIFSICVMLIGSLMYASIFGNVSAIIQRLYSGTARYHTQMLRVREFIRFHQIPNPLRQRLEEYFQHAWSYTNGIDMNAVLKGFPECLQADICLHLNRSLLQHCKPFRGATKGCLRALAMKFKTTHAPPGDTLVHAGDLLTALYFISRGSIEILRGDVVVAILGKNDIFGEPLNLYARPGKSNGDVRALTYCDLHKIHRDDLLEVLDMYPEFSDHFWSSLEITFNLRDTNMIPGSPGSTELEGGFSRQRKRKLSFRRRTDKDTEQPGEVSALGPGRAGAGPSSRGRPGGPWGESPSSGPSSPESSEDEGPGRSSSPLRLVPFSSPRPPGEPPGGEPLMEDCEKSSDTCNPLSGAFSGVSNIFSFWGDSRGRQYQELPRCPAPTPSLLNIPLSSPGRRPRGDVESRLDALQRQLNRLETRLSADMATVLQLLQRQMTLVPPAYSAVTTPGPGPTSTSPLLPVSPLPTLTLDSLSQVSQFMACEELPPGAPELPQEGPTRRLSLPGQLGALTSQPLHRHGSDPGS

**Q.** Which “Ratio AUC” value (Canis familiaris) does the source give for CC(C)(C)[C@H](NC(=O)OCCO)C(=O)N1CC(c2cc(F)ccc2F)=C[C@H]1c1ccccc1 here?
**A.** 38%

**Q.** And the clearance [1]?
**A.** 11 mL/min/kg

**Q.** And the half-life [2]?
**A.** 168 min

**Q.** What about the clearance [3] of the same molecule?
**A.** 68 mL/min/kg

**Q.** And the half-life [4]?
**A.** 18 min

**Q.** And the “Ratio AUC” value (Rattus norvegicus)?
**A.** 57%

**Q.** For CC(C)(C)[C@H](NC(=O)OCCOP(=O)(O)O)C(=O)N1CC(c2cc(F)ccc2F)=C[C@H]1c1ccccc1, which half-life [2] is on record?
**A.** < 6 min

**Q.** And the half-life [4]?
**A.** < 6 min

**Q.** With N[C@H](C(=O)N1CC(c2cc(F)ccc2F)=C[C@H]1c1cccc(O)c1)C1CC1 as the molecule, how does the EC50 (A2780) read?
**A.** 3 nM

**Q.** And the IC50 [5]?
**A.** 0.5 nM

**Q.** Which results are given for CN(CCO)C(=O)N1CC(c2cc(F)ccc2F)=C[C@H]1c1cccc(O)c1?
**A.** EC50 (A2780): 9.1 nM; IC50 [5]: 4 nM

**Q.** What does the source list for CC(C)(C)[C@H](O)C(=O)N1CC(c2cc(F)ccc2F)=C[C@H]1c1cccc(O)c1?
**A.** EC50 (A2780): 2.6 nM; IC50 [5]: 1.3 nM

**Q.** For CN(C)C(=O)N1CC(c2cc(F)ccc2F)=C[C@H]1c1cccc(OP(=O)(O)O)c1, which half-life [2] is on record?
**A.** 15 min

**Q.** And the half-life [4]?
**A.** 9 min

**Q.** For O=C([C@@H](O)C1CC1)N1CC(c2cc(F)ccc2F)=C[C@H]1c1cccc(O)c1, which EC50 (A2780) is on record?
**A.** 3.1 nM

**Q.** And the IC50 [5]?
**A.** 2.9 nM

**Q.** Which EC50 (A2780) does the source give for CC(C)(C)C(=O)N1CC(c2cc(F)ccc2F)=C[C@H]1c1cccc(O)c1 here?
**A.** 37 nM

**Q.** And the IC50 [6]?
**A.** 7800 nM

**Q.** And the IC50 [5]?
**A.** 13 nM

**Q.** What does the source list for CC(C)[C@H](N)C(=O)N1CC(c2cc(F)ccc2F)=C[C@H]1c1cccc(O)c1?
**A.** EC50 (A2780): 3.3 nM; IC50 [5]: 1.2 nM

**Q.** With CN(C)C(=O)N1CC(c2cc(F)ccc2F)=C[C@H]1c1cccc(O)c1 as the molecule, how does the EC50 (A2780) read?
**A.** 22 nM

**Q.** And the clearance [1]?
**A.** 13 mL/min/kg

**Q.** What about the half-life [2] of the same molecule?
**A.** 90 min

**Q.** And the clearance [3]?
**A.** 68 mL/min/kg

**Q.** And the half-life [4]?
**A.** 18 min

**Q.** And the IC50 [5]?
**A.** 7 nM

**Q.** Which results are given for CN(C(=O)N1CC(c2cc(F)ccc2F)=CC1c1cccc(O)c1)C1CCNCC1 (racemic)?
**A.** EC50 (A2780): 8.5 nM; IC50 [5]: 5.5 nM
